Measured values taken from ChEMBL document CHEMBL1268946, “Discovery of 2-substituted benzoxazole carboxamides as 5-HT3 receptor antagonists” (Bioorg Med Chem Lett, 2010).
Activity calls are given as the source filed them. No cut-off for these calls is given here.

How the values were obtained:
[1] = Bioavailability in rat at 10 mg/kg, po or 1 mg/kg, iv; format: ADME, organism-based; conditions: in vivo
Mus musculus [2] = assay: Cardioprotective effect in po dosed mouse assessed as inhibition of 5-HT-induced bradycardia administered 1 hr prior to 5-HT challenge; format: functional
In short: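 Murine von Bezold–Jarisch reflex assay. Test agents were given orally 1 h before a 0.1 mg/kg 5-HT challenge. Read-out was block of 5-HT-induced transient bradycardia.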

[3] = Intrinsic clearance in human liver microsomes; format: ADME, Microsome
[4] = molecular target: T1, 5-hydroxytryptamine receptor 3A (Homo sapiens, UniProt P46098); assay: Binding affinity to human HT3A receptor
T1 sequence (P46098 whole entry): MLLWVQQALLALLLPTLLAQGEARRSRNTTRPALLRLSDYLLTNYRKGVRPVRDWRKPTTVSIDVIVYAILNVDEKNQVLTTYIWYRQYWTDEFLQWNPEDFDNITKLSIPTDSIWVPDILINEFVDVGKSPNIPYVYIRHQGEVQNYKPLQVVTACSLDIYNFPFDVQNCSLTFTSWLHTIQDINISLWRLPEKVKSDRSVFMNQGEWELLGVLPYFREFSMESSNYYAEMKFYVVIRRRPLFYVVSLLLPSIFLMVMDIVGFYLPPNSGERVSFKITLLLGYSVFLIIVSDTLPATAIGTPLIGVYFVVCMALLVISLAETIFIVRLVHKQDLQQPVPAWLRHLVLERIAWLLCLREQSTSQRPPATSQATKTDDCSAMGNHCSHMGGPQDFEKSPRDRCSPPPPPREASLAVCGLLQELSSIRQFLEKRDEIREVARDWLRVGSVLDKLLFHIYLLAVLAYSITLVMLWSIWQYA

[5] = molecular target: Voltage-gated inwardly rectifying potassium channel KCNH2 (Homo sapiens, UniProt Q12809); assay: Inhibition of human ERG expressed in HEK cells by patch clamp technique
Cytochrome P450 3A4 = Cytochrome P450 3A4 (Homo sapiens, UniProt P08684); assay: Inhibition of human CYP3A4; format: ADME
Mus musculus [6] = species: Mus musculus; conditions: 1.9 mg/kg
Cytochrome P450 2C19 = Cytochrome P450 2C19 (Homo sapiens, UniProt P33261); assay: Inhibition of human CYP2C19; format: ADME
[7] = Inhibition of human CYP450; format: ADME
Mus musculus [8] = species: Mus musculus; conditions: 0.56 mg/kg
Homo sapiens = species: Homo sapiens; assay: Inhibition of human nicotinic acetylcholine receptor at 1 uM
In short: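 Single-concentration screen at 1 µM within a 68-membered off-target receptor panel; inhibition above 50% counted as significant.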

Chain of Cytochrome P450 3A4 (P08684 whole entry): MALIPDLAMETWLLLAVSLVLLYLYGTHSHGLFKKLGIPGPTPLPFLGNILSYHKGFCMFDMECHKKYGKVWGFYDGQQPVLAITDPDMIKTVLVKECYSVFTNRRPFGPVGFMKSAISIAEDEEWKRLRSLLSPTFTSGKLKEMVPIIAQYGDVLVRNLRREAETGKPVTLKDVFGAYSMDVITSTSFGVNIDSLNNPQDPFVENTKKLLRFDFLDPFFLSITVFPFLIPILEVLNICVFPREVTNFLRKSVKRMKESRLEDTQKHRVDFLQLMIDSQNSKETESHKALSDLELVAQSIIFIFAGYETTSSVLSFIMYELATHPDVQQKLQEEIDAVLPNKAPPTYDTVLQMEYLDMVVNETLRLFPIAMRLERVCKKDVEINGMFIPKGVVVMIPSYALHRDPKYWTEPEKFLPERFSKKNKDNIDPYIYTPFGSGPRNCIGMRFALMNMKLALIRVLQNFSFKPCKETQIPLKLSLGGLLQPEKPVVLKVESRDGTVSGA
Chain of Voltage-gated inwardly rectifying potassium channel KCNH2 (Q12809 whole entry): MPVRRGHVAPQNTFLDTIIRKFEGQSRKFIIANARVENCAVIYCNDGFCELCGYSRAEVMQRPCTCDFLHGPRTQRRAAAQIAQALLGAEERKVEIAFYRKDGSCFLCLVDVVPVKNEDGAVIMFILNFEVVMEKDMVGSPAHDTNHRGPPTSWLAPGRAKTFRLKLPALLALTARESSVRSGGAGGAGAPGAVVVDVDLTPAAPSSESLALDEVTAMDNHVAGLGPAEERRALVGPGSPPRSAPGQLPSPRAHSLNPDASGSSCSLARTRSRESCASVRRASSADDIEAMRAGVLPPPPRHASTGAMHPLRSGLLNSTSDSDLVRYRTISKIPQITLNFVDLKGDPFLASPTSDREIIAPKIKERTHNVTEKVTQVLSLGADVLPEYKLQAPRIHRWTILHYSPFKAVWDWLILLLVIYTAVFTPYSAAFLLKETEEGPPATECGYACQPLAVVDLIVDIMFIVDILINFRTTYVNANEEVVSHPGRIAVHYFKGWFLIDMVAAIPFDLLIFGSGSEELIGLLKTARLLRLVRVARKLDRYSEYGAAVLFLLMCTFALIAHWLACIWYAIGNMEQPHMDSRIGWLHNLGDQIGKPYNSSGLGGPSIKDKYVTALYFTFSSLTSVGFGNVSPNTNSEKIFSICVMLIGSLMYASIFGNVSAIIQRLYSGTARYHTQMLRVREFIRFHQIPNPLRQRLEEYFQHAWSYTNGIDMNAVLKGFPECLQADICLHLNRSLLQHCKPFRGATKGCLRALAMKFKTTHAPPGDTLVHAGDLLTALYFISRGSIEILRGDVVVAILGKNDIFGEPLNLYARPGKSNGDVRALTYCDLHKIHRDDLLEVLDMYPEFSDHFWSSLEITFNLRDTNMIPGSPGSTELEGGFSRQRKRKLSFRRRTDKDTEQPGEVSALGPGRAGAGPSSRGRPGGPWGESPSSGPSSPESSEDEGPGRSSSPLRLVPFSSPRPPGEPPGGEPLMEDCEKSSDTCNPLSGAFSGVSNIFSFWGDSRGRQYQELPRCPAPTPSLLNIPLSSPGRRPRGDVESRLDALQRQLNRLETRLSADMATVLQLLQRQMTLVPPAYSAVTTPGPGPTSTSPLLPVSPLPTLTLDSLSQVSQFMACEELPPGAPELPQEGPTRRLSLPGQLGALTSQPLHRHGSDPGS
Chain of Cytochrome P450 2C19 (P33261 whole entry): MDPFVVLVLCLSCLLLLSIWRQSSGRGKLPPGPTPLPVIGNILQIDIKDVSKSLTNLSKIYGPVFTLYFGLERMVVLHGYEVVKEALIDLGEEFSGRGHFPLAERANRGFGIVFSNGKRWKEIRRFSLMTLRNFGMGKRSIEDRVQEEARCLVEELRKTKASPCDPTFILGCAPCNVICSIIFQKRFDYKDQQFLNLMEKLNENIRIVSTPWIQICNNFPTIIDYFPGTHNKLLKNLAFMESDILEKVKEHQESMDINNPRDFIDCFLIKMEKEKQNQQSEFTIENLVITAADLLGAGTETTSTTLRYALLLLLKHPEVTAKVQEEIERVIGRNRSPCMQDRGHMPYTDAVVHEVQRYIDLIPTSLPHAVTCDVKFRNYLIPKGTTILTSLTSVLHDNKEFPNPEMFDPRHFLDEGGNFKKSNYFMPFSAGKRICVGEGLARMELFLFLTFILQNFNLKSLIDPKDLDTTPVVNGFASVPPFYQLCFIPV

| Structure (SMILES) | microsomal CLint [3] | Ki [4] | other results |
| --- | --- | --- | --- |
| Cc1nccn1CC1CCc2c(c3ccccc3n2C)C1=O (stereo not given) [ONDANSETRON] | 5.8 µL/min/mg | – | bioavailability [1]: 21%; ED50 (Mus musculus [2]): 0.54 mg/kg |
| C[C@@H]1CN(c2nc3c(C(=O)N[C@@H]4C[C@H]5CCC[C@@H](C4)N5C)cccc3o2)C[C@H](C)O1 | – | 35.3 nM | – |
| CN1[C@@H]2CCC[C@H]1C[C@H](NC(=O)c1cccc3oc(-c4ccccc4)nc13)C2 | – | 15.1 nM | – |
| CN1[C@@H]2CCC[C@H]1C[C@H](NC(=O)c1cccc3oc(-c4ccc(F)cc4)nc13)C2 | – | 16.3 nM | – |
| COc1ccccc1-c1nc2c(C(=O)N[C@@H]3CN4CCC3CC4)cccc2o1 | 10.1 µL/min/mg | 47.3 nM | IC50 [5]: 200 nM; IC50 (Cytochrome P450 3A4): > 50000 nM; bioavailability [1]: 100% |
| C[C@@H]1CNC[C@@H](C)N1c1nc2c(C(=O)N[C@@H]3C[C@H]4CCC[C@@H](C3)N4C)cccc2o1 | – | 59.4 nM | – |
| CN1[C@@H]2CCC[C@H]1C[C@H](NC(=O)c1cccc3oc(N4CCNCC4)nc13)C2 | – | 72.2 nM | – |
| C[C@H]1CNCCN1c1nc2c(C(=O)N[C@@H]3C[C@H]4CCC[C@@H](C3)N4C)cccc2o1 | – | 16.5 nM | – |
| COc1ccccc1-c1nc2c(C(=O)N[C@@H]3C[C@H]4CCC[C@@H](C3)N4C)cccc2o1 | 2.8 µL/min/mg | 14.9 nM | IC50 [5]: 400 nM; IC50 (Cytochrome P450 3A4): 1100 nM; bioavailability [1]: 44% |
| C[C@H]1COC[C@H](C)N1c1nc2c(C(=O)N[C@@H]3C[C@H]4CCC[C@@H](C3)N4C)cccc2o1 | – | 0.6 nM | – |
| C[C@H]1CNC[C@H](C)N1c1nc2c(C(=O)N[C@@H]3C[C@H]4CCC[C@@H](C3)N4C)cccc2o1 | < 2 µL/min/mg | 2.4 nM | IC50 [5]: 6400 nM; ED50 (Mus musculus [2]): 0.85 mg/kg; inhibition (Mus musculus [6]): Active; IC50 (Cytochrome P450 2C19): 1400 nM |
| CN1[C@@H]2CCC[C@H]1C[C@H](NC(=O)c1cccc3nc(-c4ccccc4)oc13)C2 | – | 40.4 nM | – |
| CCN(CC)c1nc2c(C(=O)N[C@@H]3CN4CCC3CC4)cccc2o1 | – | 12.4 nM | – |
| CC[C@H]1COCCN1c1nc2c(C(=O)N[C@@H]3C[C@H]4CCC[C@@H](C3)N4C)cccc2o1 | – | 4.6 nM | – |
| CNc1nc2c(C(=O)N[C@@H]3CN4CCC3CC4)cccc2o1 | – | 36.4 nM | – |
| C[C@@H]1CNC[C@H](C)N1c1nc2c(C(=O)N[C@@H]3C[C@H]4CCC[C@@H](C3)N4C)cccc2o1 | – | 37.3 nM | – |
| CN1[C@@H]2CCC[C@H]1C[C@H](NC(=O)c1cccc3oc(-c4ccc(Cl)cc4)nc13)C2 | – | 18 nM | – |
| Nc1nc2c(C(=O)N[C@@H]3CN4CCC3CC4)cccc2o1 | < 2 µL/min/mg | 13.8 nM | ED50 (Mus musculus [2]): 1.08 mg/kg; IC50 [7]: > 100000 nM |

| Structure (SMILES) | microsomal CLint [3] | Ki [4] | other results |
| --- | --- | --- | --- |
| CC(C)N(C)c1nc2c(C(=O)N[C@@H]3CN4CCC3CC4)cccc2o1 | – | 66.5 nM | – |
| O=C(N[C@@H]1CN2CCC1CC2)c1cccc2oc(N3CCOCC3)nc12 | 0.6 µL/min/mg | – | IC50 [5]: 3200 nM; IC50 (Cytochrome P450 3A4): > 100000 nM; bioavailability [1]: 100% |
| CC[C@H]1COC[C@H](C)N1c1nc2c(C(=O)N[C@@H]3C[C@H]4CCC[C@@H](C3)N4C)cccc2o1 | – | 1 nM | – |
| CC(C)C[C@H]1COCCN1c1nc2c(C(=O)N[C@@H]3C[C@H]4CCC[C@@H](C3)N4C)cccc2o1 | – | 3.5 nM | – |
| Cc1[nH]cnc1CN1CCc2c(c3ccccc3n2C)C1=O [ALOSETRON] | 3 µL/min/mg | – | bioavailability [1]: 100%; ED50 (Mus musculus [2]): 0.02 mg/kg |
| CCNc1nc2c(C(=O)N[C@@H]3CN4CCC3CC4)cccc2o1 | – | 36.4 nM | – |
| Nc1nc2c(C(=O)N[C@@H]3CN4CCC3CC4)cc(Cl)cc2o1 | 3 µL/min/mg | 4.7 nM | IC50 [5]: 4800 nM; ED50 (Mus musculus [2]): 0.4 mg/kg; IC50 [7]: > 30000 nM; inhibition (Mus musculus [8]): Active |
| CN1[C@@H]2CCC[C@H]1C[C@H](NC(=O)c1cccc3oc(N4CCOCC4)nc13)C2 | 1 µL/min/mg | 40 nM | IC50 [5]: 1400 nM; IC50 (Cytochrome P450 3A4): > 50000 nM; bioavailability [1]: 35%; inhibition (Homo sapiens): > 50% |
| CCC[C@H]1COCCN1c1nc2c(C(=O)N[C@@H]3C[C@H]4CCC[C@@H](C3)N4C)cccc2o1 | – | 3.9 nM | – |
| COc1ccc(-c2nc3cccc(C(=O)N[C@@H]4C[C@H]5CCC[C@@H](C4)N5C)c3o2)cc1 | – | 58.5 nM | – |
| CN1[C@@H]2CCC[C@H]1C[C@H](NC(=O)c1cccc3nc(-c4ccc(F)cc4)oc13)C2 | – | 94.9 nM | – |
| CC(C)[C@H]1COCCN1c1nc2c(C(=O)N[C@@H]3C[C@H]4CCC[C@@H](C3)N4C)cccc2o1 | – | 5 nM | – |
| CN1[C@@H]2CCC[C@H]1C[C@H](NC(=O)c1cccc3oc(C4CC4)nc13)C2 | 23.5 µL/min/mg | 8.3 nM | IC50 (Cytochrome P450 3A4): > 50000 nM; bioavailability [1]: 32% |
| COc1ccc(-c2nc3c(C(=O)N[C@@H]4C[C@H]5CCC[C@@H](C4)N5C)cccc3o2)cc1 | – | 18.8 nM | – |
| O=C(N[C@@H]1CN2CCC1CC2)c1cccc2oc(C3CC3)nc12 | 4.5 µL/min/mg | 32.7 nM | IC50 [5]: 700 nM; IC50 (Cytochrome P450 3A4): > 100000 nM; bioavailability [1]: 13% |
| CN1[C@@H]2CCC[C@H]1C[C@H](NC(=O)c1cccc3oc(N4CCOC[C@@H]4C(C)(C)C)nc13)C2 | – | 2 nM | – |
| CN1[C@@H]2CCC[C@H]1C[C@H](NC(=O)c1cccc3nc(-c4ccc(Cl)cc4)oc13)C2 | – | 73.8 nM | – |
